# Results from ChEMBL document CHEMBL1153707 (Eur J Med Chem, 2010).
# Columns and labels:
# [1] = molecular target: Cyclin-dependent kinase 5/CDK5 activator 1 (Homo sapiens, UniProt Q00535); experiment: Inhibition of human CDK5/p25; assay type: protein-complex assay
# How it was run: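 CDK5/p25 kinase activity measured with 15 ATP and histone H1 as protein substrate; IC50 derived from dose-response curves.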
# [2] = molecular target: Casein kinase I isoform alpha/subunit beta (Homo sapiens, UniProt P48729+P67870); experiment: Inhibition of human CK1-alpha/CK2beta; assay type: protein-complex assay
# [3] = molecular target: Glycogen synthase kinase-3 (Homo sapiens, UniProt P49840+P49841); experiment: Inhibition of human GSK3alpha/ GSK3-beta; assay type: protein assay
# [4] = test system: SF-268; experiment: Cytotoxicity against human SF268 cells; assay type: functional
# Chain of Cyclin-dependent kinase 5/CDK5 activator 1 (Q00535 whole entry): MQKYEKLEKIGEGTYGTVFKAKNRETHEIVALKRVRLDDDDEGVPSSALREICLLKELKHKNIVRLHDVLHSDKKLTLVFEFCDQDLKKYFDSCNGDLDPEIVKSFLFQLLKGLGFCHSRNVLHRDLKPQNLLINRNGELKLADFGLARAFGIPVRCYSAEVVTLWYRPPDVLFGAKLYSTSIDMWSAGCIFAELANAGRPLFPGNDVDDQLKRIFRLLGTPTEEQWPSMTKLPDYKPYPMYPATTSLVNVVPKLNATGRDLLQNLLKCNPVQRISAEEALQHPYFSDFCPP
# Chain of Cyclin-dependent kinase 5/CDK5 activator 1 (Q15078 whole entry, further chain): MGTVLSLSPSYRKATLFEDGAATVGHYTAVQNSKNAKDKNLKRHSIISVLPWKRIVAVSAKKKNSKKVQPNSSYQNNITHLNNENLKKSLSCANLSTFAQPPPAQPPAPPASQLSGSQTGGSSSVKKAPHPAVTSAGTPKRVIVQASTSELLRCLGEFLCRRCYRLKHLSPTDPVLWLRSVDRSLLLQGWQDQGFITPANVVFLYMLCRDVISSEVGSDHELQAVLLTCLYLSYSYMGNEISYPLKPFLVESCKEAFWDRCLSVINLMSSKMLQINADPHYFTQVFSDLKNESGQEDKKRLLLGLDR
# Chain of Casein kinase I isoform alpha/subunit beta (P67870 whole entry, canonical isoform): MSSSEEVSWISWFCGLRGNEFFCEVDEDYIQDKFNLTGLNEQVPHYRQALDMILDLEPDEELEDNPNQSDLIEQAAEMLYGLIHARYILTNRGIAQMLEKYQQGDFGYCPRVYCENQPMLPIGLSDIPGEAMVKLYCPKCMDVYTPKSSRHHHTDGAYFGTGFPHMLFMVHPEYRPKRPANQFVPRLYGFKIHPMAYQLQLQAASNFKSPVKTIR
# Chain of Casein kinase I isoform alpha/subunit beta (P48729 whole entry, canonical isoform): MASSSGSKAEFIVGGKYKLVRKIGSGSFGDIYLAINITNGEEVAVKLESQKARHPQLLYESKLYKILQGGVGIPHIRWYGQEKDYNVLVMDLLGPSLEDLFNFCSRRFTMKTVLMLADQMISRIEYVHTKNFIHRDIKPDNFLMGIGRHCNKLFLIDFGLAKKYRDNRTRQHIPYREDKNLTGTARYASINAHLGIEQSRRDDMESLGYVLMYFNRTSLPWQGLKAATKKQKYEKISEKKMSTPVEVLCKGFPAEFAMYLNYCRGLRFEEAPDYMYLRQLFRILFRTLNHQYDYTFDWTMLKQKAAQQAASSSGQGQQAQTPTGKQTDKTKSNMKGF
Structure (SMILES),IC50 [1] [µM],IC50 [2] [µM],IC50 [3] [µM],GI50 [4] [µM]
CN1C(=O)/C(=C/c2ccc3c(c2)OCO3)N=C1NCCNCc1ccc(Cl)cc1,> 100,> 100,> 100,
CN1C(=O)/C(=C/c2ccc3c(c2)OCO3)N=C1NCC/N=C/c1ccc2c(c1)OCC2,> 100,> 100,15,
CN1C(=O)/C(=C/c2ccc3c(c2)OCO3)N=C1NCC/N=C/c1ccc(Cl)cc1,> 100,> 100,> 100,
COc1cc(/C=N/CCNC2=N/C(=C\c3ccc4c(c3)OCO4)C(=O)N2C)cc(OC)c1OC,> 100,> 100,> 100,
CN1C(=O)/C(=C/c2ccc3c(c2)OCO3)N=C1NCCNCc1ccc2c(c1)OCC2,> 100,> 100,> 10,
CN1C(=O)/C(=C/c2ccc3c(c2)OCO3)N=C1NCCNCc1ccc2c(c1)OCCO2,> 100,> 100,> 10,
COc1ccc(CNCCNC2=N/C(=C\c3ccc4c(c3)OCO4)C(=O)N2C)cc1,> 100,> 100,> 10,
CN1C(=O)/C(=C/c2ccc3c(c2)OCO3)N=C1NCCNCc1ccc([N+](=O)[O-])cc1,> 100,> 100,> 100,
COc1cc(CNCCNC2=N/C(=C\c3ccc4c(c3)OCO4)C(=O)N2C)cc(OC)c1OC,> 100,> 100,> 100,
CN1C(=O)/C(=C/c2ccc3c(c2)OCO3)N=C1NCCN.Cl,> 100,> 100,1.4,
CN1C(=O)/C(=C/c2ccc3c(c2)OCO3)N=C1NCC/N=C/c1ccccc1,> 100,> 100,7,
CN1C(=O)/C(=C/c2ccc3c(c2)OCO3)N=C1NCC/N=C/c1ccc2c(c1)OCCO2,> 100,> 100,38,
COc1ccc(/C=N/CCNC2=N/C(=C\c3ccc4c(c3)OCO4)C(=O)N2C)cc1,> 100,> 100,7.3,
CN1C(=O)/C(=C/c2ccc3c(c2)OCO3)N=C1NCC/N=C/c1ccc([N+](=O)[O-])cc1,> 100,> 100,> 100,
CN1C(=O)/C(=C/c2ccc3c(c2)OCO3)N=C1NCC/N=C/c1ccc2c(c1)OCO2,> 100,> 100,0.86,
CN1C(=O)/C(=C/c2ccc3c(c2)OCO3)N=C1NCCNCc1ccccc1,> 100,> 100,> 10,
CN1C(=O)/C(=C/c2ccc3c(c2)OCO3)N=C1NCCNCc1ccc2c(c1)OCO2,> 100,> 100,> 10,
CN1C(=O)/C(=C/c2ccc3c(c2)OCO3)N=C1N [LEUCETTAMINE B],,> 100,15,
COc1cc(/C=C2\N=C(N)NC2=O)ccc1O [POLYANDROCARPAMINE A],,,,65
